Reference: ChEMBL document CHEMBL3045425, “Isolation and identification of precocenes and piperitone from essential oils as specific inhibitors of trichothecene production by Fusarium graminearum” (J Agric Food Chem, 2009)
The source made the active and inactive calls. The rule behind the calls is not given here.

How the values were obtained:
[1] = system: Fusarium culmorum; test: Inhibition of 3-acetyldeoxynivalenol production by Fusarium culmorum in liquid culture; format: functional, organism-based
[2] = system: Fusarium graminearum; test: Effect on deoxynivalenol synthetic pathway intermediates accumulation in Fusarium graminearum at 1000 uM by TLC analysis; format: functional, organism-based
In short: (§1)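 Pooled broth (5 × 10 mL) was split into filtrate and mycelia. Filtrate was extracted with ethyl acetate and mycelia with methanol. n-Hexane and ethyl acetate fractions were examined spectroscopically for intermediate signals such as trichodiene.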

[3] = system: Fusarium graminearum; test: Growth inhibition of Fusarium graminearum assessed as mycelial weight at 26.5 degC after 7 days; format: organism-based; details: in vivo, 168 h
In short: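 Methanolic sample added to 5 mL SYEP (sucrose 5%, yeast extract 0.1%, polypeptone 0.1%), final methanol 0.3%. Inoculated with 1 × 10^5 spores/tube and shaken at 300 rpm, 26.5 °C, for 7 days. Mycelia were collected on cheesecloth, washed with water, dried at 100 °C for 3 h and weighed.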

[4] = system: Fusarium graminearum; test: microbe, parasite or virus in culture; format: functional
[5] = system: Fusarium graminearum; test: Downregulation of Tri6 gene expression in Fusarium graminearum at 300 to 1000 uM measured after 72 hr by quantitative-RT-PCR analysis; format: functional, organism-based
In short: (§2)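 Spores (1 × 10^5/tube) grown in 5 mL SYEP medium with shaking at 300 rpm, 26.5 °C, for 72 h, with or without compound at 300 or 1000 µM. Mycelial total RNA was used for SYBR Green qRT-PCR on cDNA from 0.005 µg RNA: 95 °C 10 min, then 40 cycles of 95 °C 15 s / 60 °C 1 min. Normalised to β-tubulin mRNA; n = 3.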

[6] = system: Fusarium graminearum; test: microbe, parasite or virus in culture; format: functional, organism-based; details: 168 h
[7] = system: Fusarium graminearum; test: Downregulation of Tri4 gene expression in Fusarium graminearum at 300 to 1000 uM measured after 72 hr by quantitative-RT-PCR analysis; format: functional, organism-based; in short: as §2
[8] = system: Fusarium graminearum; test: Downregulation of Tri10 gene expression in Fusarium graminearum at 300 to 1000 uM measured after 72 hr by quantitative-RT-PCR analysis; format: functional, organism-based; in short: as §2
[9] = system: Fusarium graminearum; test: microbe, parasite or virus in culture; format: functional; remark: listed apart in the source
[10] = system: Fusarium graminearum; format: functional, organism-based
[11] = system: Fusarium graminearum; test: Downregulation of Tri5 gene expression in Fusarium graminearum at 300 to 1000 uM measured after 72 hr by quantitative-RT-PCR analysis; format: functional, organism-based; in short: as §2
[12] = system: Fusarium graminearum; format: functional, organism-based; remark: listed apart in the source
[13] = system: Fusarium graminearum; test: Downregulation of Tri5 gene expression in Fusarium graminearum at 3 to 30 uM at 26.5 degC measured after 48 to 144 hr by quantitative-RT-PCR analysis; format: functional, organism-based
In short: (§3)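 SYEP liquid medium (5 mL/tube) inoculated with 1 × 10^5 spores and shaken at 300 rpm, 26.5 °C, with or without compound at 3 or 30 µM, for 48, 96 or 144 h. Total RNA was taken from the mycelia. SYBR Green real-time RT-PCR was run on cDNA from 0.005 µg RNA: 95 °C 10 min, then 40 cycles of 95 °C 15 s / 60 °C 1 min. β-tubulin mRNA was the reference; n = 3.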

[14] = system: Fusarium graminearum; test: Downregulation of Tri6 gene expression in Fusarium graminearum at 26.5 degC measured after 48 to 96 hr by quantitative-RT-PCR analysis; format: functional, organism-based; in short: as §3
[15] = system: Fusarium graminearum; test: Downregulation of Tri10 gene expression in Fusarium graminearum at 26.5 degC measured after 48 to 96 hr by quantitative-RT-PCR analysis; format: functional, organism-based; in short: as §3
[16] = system: Fusarium graminearum; test: Effect on deoxynivalenol synthetic pathway intermediates accumulation in Fusarium graminearum at 30 uM by TLC analysis; format: functional, organism-based; in short: as §1
[17] = system: Fusarium graminearum; test: Downregulation of Tri4 gene expression in Fusarium graminearum at 3 to 30 uM at 26.5 degC measured after 48 to 144 hr by quantitative-RT-PCR analysis; format: functional, organism-based; in short: as §3

| SMILES | IC50 [1] [µM] | Activity [2] | Activity [3] | inhibition at 152 ppm [4] [%] | inhibition [5] | IC50 [6] [µM] | inhibition [7] | inhibition [8] | inhibition at 5.7 ppm [9] [%] | IC50 [10] [ppm] | inhibition [11] | IC50 [12] [ppm] | inhibition [13] | inhibition [14] | inhibition [15] | Activity [16] | inhibition [17] |
| --- | --- | --- | --- | --- | --- | --- | --- | --- | --- | --- | --- | --- | --- | --- | --- | --- | --- |
| CC(=O)c1cccc2oc(=O)[nH]c12 [4-ACETYL-2-BENZOXAZOLINONE] | 4 |  |  |  |  |  |  |  |  |  |  |  |  |  |  |  |  |
| CC1=CC(=O)[C@@H](C(C)C)CC1 [(-)-PIPERITONE] |  | inactive | Non-toxic | 25 | Active | 306 | Active | Active | 20 | 61.2 | Active |  |  |  |  |  |  |
| COc1cc2c(cc1OC)OC(C)(C)C=C2 [PROCOCENE II] |  |  | Non-toxic |  |  | 1.2 |  |  |  | 0.36 |  | 2 | Active | Dose-dependent effect | Dose-dependent effect | inactive | Active |
| COc1ccc2c(c1)OC(C)(C)C=C2 [PROCOCENE I] |  |  |  | 25 |  | 16.6 |  |  | 20 | 1.3 |  |  |  |  |  |  |  |
